# Measured values from ChEMBL document CHEMBL1121831 (1981).
# Tests used:
# CCRF-CEM [1] = assay: Compound was tested for the inhibition of growth of human lymphoblastic leukemia cells (CEM); assay type: functional; settings: read-out: ID50 (the source's name)
# Method in brief: (§1)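 CEM human lymphoblastic and L1210 murine leukemia cells were grown in culture with drug for 48 h, at concentrations up to 10 μM. The read-out was growth inhibition, given as ID50 or, where ID50 was not reached, as percent inhibition at 10 μM. Values are averages of triplicate experiments.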
# [2] = biological target: Dihydrofolate reductase (Lactobacillus casei) (UniProt P00381); assay: Affinity for partially purified bacterial (Lactobacillus casei) dihydrofolate reductase; settings: Lacticaseibacillus casei
# [3] = biological target: T1, Dihydrofolate reductase (Mus musculus) (UniProt P00375); assay: Affinity for mammalian (L1210 mouse leukemia) dihydrofolate reductase
# T1 sequence (whole entry): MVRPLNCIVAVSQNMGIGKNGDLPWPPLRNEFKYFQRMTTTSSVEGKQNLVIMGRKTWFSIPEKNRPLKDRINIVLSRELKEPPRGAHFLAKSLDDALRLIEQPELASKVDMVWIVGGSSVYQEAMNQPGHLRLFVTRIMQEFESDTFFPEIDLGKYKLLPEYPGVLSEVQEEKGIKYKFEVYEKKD
# Method in brief: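 Partially purified DHFR from L1210 cells, diluted 8-fold in 0.1 M KH2PO4 (pH 6.2) with 0.1% BSA and 1 mM NADPH, then held on ice 5 min. Competition with [3H]MTX over serial 5-fold dilutions starting from a 6 μM solution, 5 min at 0 °C. Unbound ligand removed with Norite charcoal and the supernatant counted; ID50 (50% drop in bound label) read from a logit-log plot.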
# L1210 [4] = assay: Compound was tested for the inhibition of growth of murine leukemia cells (L1210); assay type: functional; settings: Mus musculus, read-out: ID50 (the source's name); method in brief: as §1
# CCRF-CEM [5] = assay: Compound is tested for the inhibition of growth of human lymphoblastic leukemia cells (CEM); assay type: functional; settings: read-out: ID50 (the source's name); method in brief: as §1
# [6] = biological target: Dihydrofolate reductase (Lactobacillus casei) (UniProt P00381); assay: Compound is evaluated for binding to dihydrofolate reductase of Lactobacillus casei using kinetic assay; settings: Lacticaseibacillus casei
# L1210 [7] = assay: Compound is evaluated for activity against L1210 leukemia in mice, at dose 120 mg/kg; assay type: functional, Mus musculus
# Method in brief: (§2)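 B6D2F1 mice were inoculated ip with 10^5 L1210 cells on day 0. Test agents were given ip on days 1, 4 and 7 in 10% Tween 80 or a 1:1:8 emulphor-ethanol-water suspension; MTX was given ip as the disodium salt in water. Groups were mostly five mice. Read-out was median survival of treated vs control mice (days) and % increase in life span.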
# L1210 [8] = assay: Compound is evaluated for activity against L1210 leukemia in mice, at dose 40 mg/kg; assay type: functional, Mus musculus; method in brief: as §2
# L1210 [9] = assay: Compound is evaluated for activity against L1210 leukemia in mice, at dose 80 mg/kg; assay type: functional, Mus musculus; method in brief: as §2
# L1210 [10] = assay: Compound is tested for the inhibition of growth of murine leukemia cells (L1210); assay type: functional; settings: Mus musculus, read-out: ID50 (the source's name); method in brief: as §1
# L1210 [11] = assay: Compound is evaluated for percent increase in life span against L1210 leukemia in mice, at dose 80 mg/kg; assay type: functional; settings: Mus musculus
# Method in brief: (§3)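 B6D2F1 mice were inoculated ip with 10⁵ L1210 cells on day 0. Drug was given ip on days 1, 4 and 7 (q3d) as a suspension in 10% Tween 80 or 1:1:8 emulphor–ethanol–water, or as the disodium salt in water. The read-out was median survival of treated versus control mice (T/C, days), expressed as % increase in life span.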
# L1210 [12] = assay: Compound is evaluated for percent increase in life span against L1210 leukemia in mice, at dose 40 mg/kg; assay type: functional; settings: Mus musculus; method in brief: as §3
# L1210 [13] = assay: Compound is evaluated for percent increase in life span against L1210 leukemia in mice, at dose 120 mg/kg; assay type: functional; settings: Mus musculus; method in brief: as §3
# Mus musculus [14] = assay: Compound is evaluated for activity against L1210 leukemia in mice, at dose 40 mg/kg expressed as T/C= 13/9; assay type: functional; method in brief: as §2
# Mus musculus [15] = assay: Compound is evaluated for activity against L1210 leukemia in mice, at dose 80 mg/kg expressed as T/C=19/9; assay type: functional; method in brief: as §2
# Mus musculus [16] = assay: Compound is evaluated for activity against L1210 leukemia in mice, at dose 120 mg/kg expressed as T/C=23/9; assay type: functional; method in brief: as §2
# [17] = biological target: T1, Dihydrofolate reductase (Mus musculus); assay: Compound is evaluated for binding to L1210 mouse leukemia cells dihydrofolate reductase using ligand-binding assay
# [18] = biological target: Dihydrofolate reductase (Lactobacillus casei) (UniProt P00381); assay: Compound is evaluated for binding to Lactobacillus casei dihydrofolate reductase using kinetic assay; settings: Lacticaseibacillus casei
# L1210 [19] = assay: Compound is evaluated for activity against L1210 leukemia in mice, at dose 15 mg/kg in experiment 1; assay type: functional, Mus musculus; method in brief: as §2
# L1210 [20] = assay: Compound is evaluated for activity against L1210 leukemia in mice, at dose 20 mg/kg in experiment 2; assay type: functional, Mus musculus; method in brief: as §2
# L1210 [21] = assay: Compound is evaluated for activity against L1210 leukemia in mice, at dose 40 mg/kg in experiment 2; assay type: functional, Mus musculus; method in brief: as §2
# L1210 [22] = assay: Compound was evaluated for activity against L1210 leukemia in mice, at dose 7.5 mg/kg in experiment 1; assay type: functional, Mus musculus; method in brief: as §2
# L1210 [23] = assay: Compound is evaluated for percent increase in life span against L1210 leukemia in mice, at dose 20 mg/kg in experiment 2; assay type: functional; settings: Mus musculus; method in brief: as §3
# L1210 [24] = assay: Compound is evaluated for percent increase in life span against L1210 leukemia in mice, at dose 40 mg/kg in experiment 2; assay type: functional; settings: Mus musculus; method in brief: as §3
# L1210 [25] = assay: Compound is evaluated for percent increase in life span against L1210 leukemia in mice, at dose 7.5 mg/kg in experiment 1; assay type: functional; settings: Mus musculus; method in brief: as §3
# L1210 [26] = assay: Compound is evaluated for percent increase in life span against L1210 leukemia in mice, at dose 15 mg/kg in experiment 1; assay type: functional; settings: Mus musculus; method in brief: as §3
# Mus musculus [27] = assay: Compound is evaluated for activity against L1210 leukemia in mice, at dose 40 mg/kg expressed as T/C in experiment 2=12/9; assay type: functional; method in brief: as §2
# Mus musculus [28] = assay: Compound was evaluated for activity against L1210 leukemia in mice, at dose 7.5 mg/kg expressed as T/C in experiment 1=14/10; assay type: functional; method in brief: as §2
# Mus musculus [29] = assay: Compound is evaluated for activity against L1210 leukemia in mice, at dose 15 mg/kg expressed as T/C in experiment 1=14/10; assay type: functional; method in brief: as §2
# Mus musculus [30] = assay: Compound is evaluated for activity against L1210 leukemia in mice, at dose 20 mg/kg expressed as T/C in experiment 2=16/9; assay type: functional; method in brief: as §2
# RBL-1 = assay: Compound was tested for the inhibition of growth of rat basophilic leukemia (RBL) cells; assay type: functional; settings: read-out: ID50 (the source's name)
# L1210 [31] = assay: Compound is evaluated for activity against L1210 leukemia in mice, at dose 160 mg/kg; assay type: functional, Mus musculus; method in brief: as §2
# L1210 [32] = assay: Compound is evaluated for increase in life span against L1210 leukemia in mice, at dose 160 mg/kg; assay type: functional; settings: Mus musculus; method in brief: as §3
# L1210 [33] = assay: Compound is evaluated for increase in life span against L1210 leukemia in mice, at dose 80 mg/kg; assay type: functional; settings: Mus musculus; method in brief: as §3
# Mus musculus [34] = assay: Compound is evaluated for activity against L1210 leukemia in mice, at dose 80 mg/kg expressed as T/C=11/9; assay type: functional; method in brief: as §2
# Mus musculus [35] = assay: Compound is evaluated for activity against L1210 leukemia in mice, at dose 160 mg/kg expressed as T/C=13/9; assay type: functional; method in brief: as §2
# Chain of Dihydrofolate reductase (Lactobacillus casei) (P00381 whole entry): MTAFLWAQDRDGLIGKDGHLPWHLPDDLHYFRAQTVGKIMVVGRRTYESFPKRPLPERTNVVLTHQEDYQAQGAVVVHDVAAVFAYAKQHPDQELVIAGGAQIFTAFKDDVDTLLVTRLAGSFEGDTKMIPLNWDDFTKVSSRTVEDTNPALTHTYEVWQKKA
structure (smiles),measurement,setting,value
CN(Cc1ccccc1)C(=O)CCC(NC(=O)c1ccc(N(C)Cc2cnc3nc(N)nc(N)c3n2)cc1)C(=O)N(C)Cc1ccccc1 (stereo not drawn),IC50,CCRF-CEM [1],6.4 µM
same,ID50,[2],0.44 µM
same,ID50,[3],0.026 µM
same,IC50,L1210 [4],9.4 µM
CN(Cc1cnc2nc(N)nc(N)c2n1)c1ccc(C(=O)NC(CCC(=O)Nc2ccccc2)C(=O)Nc2ccccc2)cc1 (stereo not drawn),IC50,CCRF-CEM [5],3.3 µM
same,ID50,[6],1.1 µM
same,MTX equivalent,L1210 [7],90 mg/kg
same,MTX equivalent,L1210 [8],30 mg/kg
same,MTX equivalent,L1210 [9],60 mg/kg
same,IC50,L1210 [10],410 nM
same,ILS at 80 mg/kg,L1210 [11],111%
same,ILS at 40 mg/kg,L1210 [12],44%
same,ILS at 120 mg/kg,L1210 [13],155%
same,Median T/C,Mus musculus [14],13 days
same,Median T/C,Mus musculus [15],19 days
same,Median T/C,Mus musculus [16],23 days
same,ID50,[17],0.074 µM
CN(Cc1cnc2nc(N)nc(N)c2n1)c1ccc(C(=O)NC(CCC(=O)NN)C(=O)NN)cc1 (stereo not drawn),IC50,CCRF-CEM [5],7.5 µM
same,ID50,[18],0.36 µM
same,MTX equivalent,L1210 [19],14.2 mg/kg
same,MTX equivalent,L1210 [20],18.8 mg/kg
same,MTX equivalent,L1210 [21],37.6 mg/kg
same,MTX equivalent,L1210 [22],7.1 mg/kg
same,IC50,L1210 [10],950 nM
same,ILS at 20 mg/kg,L1210 [23],77%
same,ILS at 40 mg/kg,L1210 [24],33%
same,ILS at 7.5 mg/kg,L1210 [25],40%
same,ILS at 15 mg/kg,L1210 [26],40%
same,Median T/C,Mus musculus [27],12 days
same,Median T/C,Mus musculus [28],14 days
same,Median T/C,Mus musculus [29],14 days
same,Median T/C,Mus musculus [30],16 days
same,IC50,RBL-1,960 nM
same,ID50,[17],0.02 µM
CN(Cc1cnc2nc(N)nc(N)c2n1)c1ccc(C(=O)NC(CCC(=O)NCc2ccc(Cl)cc2)C(=O)NCc2ccc(Cl)cc2)cc1 (stereo not drawn),IC50,CCRF-CEM [5],> 10 µM
same,ID50,[18],2.3 µM
same,MTX equivalent,L1210 [31],130 mg/kg
same,MTX equivalent,L1210 [9],65 mg/kg
same,IC50,L1210 [10],6600 nM
same,ILS at 160 mg/kg,L1210 [32],44%
same,ILS at 80 mg/kg,L1210 [33],22%
same,Median T/C,Mus musculus [34],11 days
same,Median T/C,Mus musculus [35],13 days
same,ID50,[17],0.18 µM
CN(Cc1cnc2nc(N)nc(N)c2n1)c1ccc(C(=O)NC(CCC(=O)N(Cc2ccccc2)Cc2ccccc2)C(=O)N(Cc2ccccc2)Cc2ccccc2)cc1 (stereo not drawn),IC50,CCRF-CEM [1],7.6 µM
same,ID50,[18],0.86 µM
same,IC50,L1210 [4],0.69 µM
same,ID50,[17],0.53 µM
